This is an account of results in ChEMBL document CHEMBL1781898, “Orally active achiral N-hydroxyformamide inhibitors of ADAM-TS4 (aggrecanase-1) and ADAM-TS5 (aggrecanase-2) for the treatment of osteoarthritis” (Bioorg Med Chem Lett, 2011).

Data set [1] concerns the target Matrix metalloproteinase-9 (Homo sapiens, UniProt P14780). The experiment in a line: Inhibition of recombinant human MMP-9 assessed as substrate cleavage after 20 hrs by fluorescence assay. An outline of the steps:
(§1)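 Enzyme inhibition IC50s derived from at least six measurements, standard errors normally <5% within an assay; a standard compound run to keep assay-to-assay variability within twofold.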

A short description of data set [2]: Clearance in rat at 2 mg/kg, iv. In kind it is ADME, organism-based. On the set-up: dose 2 mg/kg, route intravenous. Particulars: in vivo; call rule not given here. An outline of the steps:
(§2)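 Rat iv PK: 2 mg/kg iv, n = 2 animals; clearance, half-life and Vdss determined.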

The target in a further data set is T1, Cytochrome P450 1A2 (Homo sapiens, UniProt P05177).
T1 sequence (P05177 whole entry): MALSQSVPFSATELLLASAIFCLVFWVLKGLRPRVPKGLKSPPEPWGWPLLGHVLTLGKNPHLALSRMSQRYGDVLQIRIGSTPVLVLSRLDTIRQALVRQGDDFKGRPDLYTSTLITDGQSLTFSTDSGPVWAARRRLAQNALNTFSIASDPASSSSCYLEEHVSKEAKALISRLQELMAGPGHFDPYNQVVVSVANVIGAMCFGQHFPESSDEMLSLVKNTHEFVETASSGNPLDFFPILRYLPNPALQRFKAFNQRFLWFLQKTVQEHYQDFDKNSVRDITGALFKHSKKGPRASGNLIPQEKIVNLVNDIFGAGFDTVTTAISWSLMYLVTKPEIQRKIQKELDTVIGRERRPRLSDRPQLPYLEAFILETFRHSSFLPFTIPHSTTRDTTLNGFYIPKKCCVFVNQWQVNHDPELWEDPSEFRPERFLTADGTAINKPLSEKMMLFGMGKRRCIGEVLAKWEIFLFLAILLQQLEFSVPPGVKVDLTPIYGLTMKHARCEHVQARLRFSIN
The experiment in a line: Inhibition of CYP1A2. In kind it is ADME. An outline of the steps:
(§3)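 Inhibition of cytochrome P450 isoforms 1A2, 2C9, 2C19, 2D6 and 3A4, reported as pIC50.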

The nature of data set [3]: Inhibition of aggrecanase activity in human late stage diseased osteoarthritis cartilage explant assessed as inhibition of aggrecan degradation measuring ARGSVIL neo-peptide release.
Data set [4] in a line: Half life in mouse. In kind it is ADME, organism-based. Particulars: in vivo.
Data set [5] in a line: Oral bioavailability in rat. In kind it is ADME, organism-based. Particulars: in vivo.
The next data set concerns the target Cytochrome P450 2D6 (Homo sapiens, UniProt P10635). The data set is described as follows: Inhibition of CYP2D6. In kind it is ADME. An outline of the steps: as §3
The nature of data set [6]: Absolute bioavailability in mouse. Particulars: in vivo. In kind it is ADME, organism-based.
Data set [7] deals with 72 kDa type IV collagenase (Homo sapiens, UniProt P08253). The data set is described as follows: Inhibition of recombinant human MMP-2 assessed as substrate cleavage after 20 hrs by fluorescence assay. An outline of the steps: as §1
The nature of data set [8]: Clearance in mouse. The following applies: in vivo. In kind it is ADME, organism-based.
Data set [9] in a line: Volume of distribution at steady state in rat at 2 mg/kg, iv. In kind it is ADME, organism-based. On the set-up: dose 2 mg/kg, route intravenous. Particulars: in vivo, read-out: Vdss. An outline of the steps: as §2
A short description of data set [10]: Absolute bioavailability in dog. In kind it is ADME, organism-based, Canis lupus familiaris. Particulars: in vivo.
Data set [11] addresses Matrix metalloproteinase-14 (Homo sapiens, UniProt P50281). The data set is described as follows: Inhibition of recombinant human MMP-14 assessed as substrate cleavage after 20 hrs by fluorescence assay. An outline of the steps:
as §1

A short description of data set [12]: Intrinsic clearance in human liver microsomes. In kind it is ADME, Microsome. In short, it runs like this:
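Human liver microsome metabolism; intrinsic clearance expressed as μL/min/mg, reported as mean of eight separate experiments.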
(In general: Liver microsomes are a subcellular fraction often used to study metabolism.)

Data set [13] can be described thus: Half life in rat at 2 mg/kg, iv and 3 to 10 mg/kg, po. In kind it is ADME, organism-based. The following applies: in vivo.
Data set [14] is described as follows: Inhibition of aggrecanase activity in IL-1-stimulated human osteoarthritis cartilage explant assessed as inhibition of aggrecan degradation measuring ARGSVIL neo-peptide release.
Another data set deals with Cytochrome P450 2C19 (Homo sapiens, UniProt P33261). The data set is described as follows: Inhibition of CYP2C19. In kind it is ADME. In short, it runs like this: as §3
Data set [15] in a line: Clearance in dog at 1 mg/kg, iv and 1 mg/kg, po. In kind it is ADME, organism-based, Canis lupus familiaris. The following applies: in vivo.
The next data set addresses T2, Interstitial collagenase (Homo sapiens, UniProt P03956).
T2 sequence (P03956 whole entry): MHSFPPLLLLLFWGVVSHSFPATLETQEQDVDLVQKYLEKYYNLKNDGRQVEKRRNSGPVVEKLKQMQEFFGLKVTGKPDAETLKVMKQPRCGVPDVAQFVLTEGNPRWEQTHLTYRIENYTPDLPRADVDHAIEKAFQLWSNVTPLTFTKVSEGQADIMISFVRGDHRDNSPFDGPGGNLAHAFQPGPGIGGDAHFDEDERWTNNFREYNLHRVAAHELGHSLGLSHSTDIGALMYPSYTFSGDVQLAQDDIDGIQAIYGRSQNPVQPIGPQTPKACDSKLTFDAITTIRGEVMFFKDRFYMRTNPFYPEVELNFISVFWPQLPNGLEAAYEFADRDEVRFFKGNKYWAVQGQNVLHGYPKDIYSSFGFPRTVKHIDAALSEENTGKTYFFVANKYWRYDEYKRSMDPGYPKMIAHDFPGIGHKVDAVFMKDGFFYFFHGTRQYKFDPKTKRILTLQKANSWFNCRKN
The experiment in a line: Inhibition of recombinant human MMP-1 assessed as substrate cleavage after 20 hrs by fluorescence assay. In short, it runs like this: as §1

A further data set concerns the target Cytochrome P450 3A4 (Homo sapiens, UniProt P08684). The data set is described as follows: Inhibition of CYP3A4. In kind it is ADME. In short, it runs like this:
as §3

The next data set deals with Collagenase 3 (Homo sapiens, UniProt P45452). The data set is described as follows: Inhibition of recombinant human MMP-13 assessed as substrate cleavage after 20 hrs by fluorescence assay. An outline of the steps: as §1

Sequence of Cytochrome P450 3A4 (P08684 whole entry): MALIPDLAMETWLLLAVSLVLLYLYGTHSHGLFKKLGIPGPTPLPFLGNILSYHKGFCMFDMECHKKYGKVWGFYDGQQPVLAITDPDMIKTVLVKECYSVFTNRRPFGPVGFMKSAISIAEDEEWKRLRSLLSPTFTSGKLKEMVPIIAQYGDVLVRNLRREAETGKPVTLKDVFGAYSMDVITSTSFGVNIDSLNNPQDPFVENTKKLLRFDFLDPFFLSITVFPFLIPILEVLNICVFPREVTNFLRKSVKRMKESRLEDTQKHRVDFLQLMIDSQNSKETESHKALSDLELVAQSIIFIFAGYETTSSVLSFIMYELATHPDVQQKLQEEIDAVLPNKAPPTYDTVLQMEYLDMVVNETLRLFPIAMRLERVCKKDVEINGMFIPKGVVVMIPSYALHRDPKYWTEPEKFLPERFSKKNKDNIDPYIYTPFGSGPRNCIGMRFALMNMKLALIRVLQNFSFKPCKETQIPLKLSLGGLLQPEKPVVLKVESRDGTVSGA
Sequence of Matrix metalloproteinase-9 (P14780 whole entry): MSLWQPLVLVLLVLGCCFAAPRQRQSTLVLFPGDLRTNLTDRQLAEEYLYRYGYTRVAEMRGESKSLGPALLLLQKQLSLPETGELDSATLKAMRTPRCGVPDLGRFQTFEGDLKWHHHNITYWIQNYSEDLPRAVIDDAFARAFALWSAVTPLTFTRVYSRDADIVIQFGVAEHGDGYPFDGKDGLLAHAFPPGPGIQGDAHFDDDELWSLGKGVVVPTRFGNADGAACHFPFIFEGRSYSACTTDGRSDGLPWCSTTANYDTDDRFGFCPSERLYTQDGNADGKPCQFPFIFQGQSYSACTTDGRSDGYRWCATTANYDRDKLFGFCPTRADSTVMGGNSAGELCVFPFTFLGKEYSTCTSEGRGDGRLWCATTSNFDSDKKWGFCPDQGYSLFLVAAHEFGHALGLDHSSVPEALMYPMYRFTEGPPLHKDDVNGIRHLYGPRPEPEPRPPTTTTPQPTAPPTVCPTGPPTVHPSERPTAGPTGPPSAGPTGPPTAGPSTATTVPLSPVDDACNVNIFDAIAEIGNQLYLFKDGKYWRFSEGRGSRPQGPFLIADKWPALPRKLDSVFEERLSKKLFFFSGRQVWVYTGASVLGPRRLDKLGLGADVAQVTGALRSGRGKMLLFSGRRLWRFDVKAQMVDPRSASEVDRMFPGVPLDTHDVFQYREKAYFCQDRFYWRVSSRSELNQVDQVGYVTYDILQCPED
Sequence of Cytochrome P450 2D6 (P10635 whole entry): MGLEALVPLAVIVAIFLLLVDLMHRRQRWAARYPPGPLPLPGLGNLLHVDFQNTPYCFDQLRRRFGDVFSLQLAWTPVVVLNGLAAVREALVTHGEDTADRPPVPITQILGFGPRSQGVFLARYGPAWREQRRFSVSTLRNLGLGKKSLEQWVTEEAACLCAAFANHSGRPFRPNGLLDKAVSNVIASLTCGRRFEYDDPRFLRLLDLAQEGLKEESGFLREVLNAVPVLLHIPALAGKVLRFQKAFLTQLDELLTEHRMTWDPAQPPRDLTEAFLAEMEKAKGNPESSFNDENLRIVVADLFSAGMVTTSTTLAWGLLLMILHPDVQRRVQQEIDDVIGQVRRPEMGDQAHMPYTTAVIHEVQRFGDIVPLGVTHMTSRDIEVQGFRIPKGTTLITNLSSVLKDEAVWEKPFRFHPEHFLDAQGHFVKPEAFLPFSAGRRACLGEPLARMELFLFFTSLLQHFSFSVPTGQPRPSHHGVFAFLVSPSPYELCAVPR
Sequence of Cytochrome P450 2C19 (P33261 whole entry): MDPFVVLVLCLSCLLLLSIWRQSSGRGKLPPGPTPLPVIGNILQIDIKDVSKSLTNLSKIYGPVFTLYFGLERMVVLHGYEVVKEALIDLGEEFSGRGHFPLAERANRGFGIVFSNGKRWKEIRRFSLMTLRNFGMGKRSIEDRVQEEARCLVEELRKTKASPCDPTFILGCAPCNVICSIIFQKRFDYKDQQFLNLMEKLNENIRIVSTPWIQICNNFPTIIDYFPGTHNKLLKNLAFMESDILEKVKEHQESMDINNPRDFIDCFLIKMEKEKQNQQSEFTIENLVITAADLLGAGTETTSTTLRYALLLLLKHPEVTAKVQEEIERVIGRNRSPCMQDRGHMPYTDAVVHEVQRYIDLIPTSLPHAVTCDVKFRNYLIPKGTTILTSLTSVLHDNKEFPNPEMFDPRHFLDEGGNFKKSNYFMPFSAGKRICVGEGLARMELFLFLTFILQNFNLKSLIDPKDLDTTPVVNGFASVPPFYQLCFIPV
Sequence of 72 kDa type IV collagenase (P08253 whole entry): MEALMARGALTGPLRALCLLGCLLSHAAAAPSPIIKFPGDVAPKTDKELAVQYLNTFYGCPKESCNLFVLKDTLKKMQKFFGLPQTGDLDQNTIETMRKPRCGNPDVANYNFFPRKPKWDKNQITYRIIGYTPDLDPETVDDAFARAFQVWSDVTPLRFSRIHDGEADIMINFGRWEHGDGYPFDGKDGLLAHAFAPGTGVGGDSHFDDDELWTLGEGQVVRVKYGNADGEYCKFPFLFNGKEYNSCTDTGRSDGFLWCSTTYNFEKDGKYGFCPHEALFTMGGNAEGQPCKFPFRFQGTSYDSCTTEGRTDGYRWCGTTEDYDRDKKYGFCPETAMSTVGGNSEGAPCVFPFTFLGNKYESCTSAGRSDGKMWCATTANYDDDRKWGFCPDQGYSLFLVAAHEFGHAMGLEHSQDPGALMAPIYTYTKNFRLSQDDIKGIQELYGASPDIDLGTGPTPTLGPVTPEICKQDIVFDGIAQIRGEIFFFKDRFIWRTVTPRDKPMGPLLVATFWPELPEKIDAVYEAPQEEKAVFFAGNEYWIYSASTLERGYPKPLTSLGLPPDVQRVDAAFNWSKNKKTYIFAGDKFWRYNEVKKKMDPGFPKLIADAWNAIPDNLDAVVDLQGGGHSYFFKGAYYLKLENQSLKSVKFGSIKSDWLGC

One may read the IC50 as the point on the concentration scale where inhibition reaches its midpoint. For orientation: half-life means the time in which the quantity being followed falls by half. High values mean slow loss, low ones fast loss. As a reminder, the bioavailability is dose-corrected exposure relative to a reference, in per cent. High values mean good availability, low ones poor availability. As a reminder, the microsomal CLint is the rate of metabolic loss divided by the concentration. Higher therefore signals rapid turnover. In the case of `Cc1noc(C)c1CCC1CCN(S(=O)(=O)CC2(N(O)C=O)CCOCC2)CC1`, the half-maximal inhibitory concentration (IC50) was more than 25 µM in data set [1]; 0.15 µM in data set [3]; more than 23 µM in [7]; more than 23 µM in [11]; 0.12 µM in [14]; more than 10 µM on Interstitial collagenase. In addition, the 50% inhibitory concentration (IC50) on Collagenase 3 was more than 31 µM. Moreover, the clearance in [2] was 24 mL/min/kg; in data set [8], 30 mL/min/kg; in data set [15], 13 mL/min/kg. The “inhibition (INH)” value against Cytochrome P450 1A2, at Cytochrome P450 2D6, against Cytochrome P450 2C19 and at Cytochrome P450 3A4 was “Not Active” each time. Further, the half-life was 2.6 h in data set [4] and 8.9 h in data set [13]. Moreover, the bioavailability in data set [5] stood at 45%; in data set [6] it was 54%; in [10], 52%. Moreover, the Vd in data set [9] was 3 L/kg. The same molecule showed a microsomal CLint in data set [12] of 3.1 µL/min/mg.
